The values below come from ChEMBL document CHEMBL1212900, “Falcipain inhibitors: optimization studies of the 2-pyrimidinecarbonitrile lead series” (J Med Chem, 2010).

Assay [1] is described as follows: Inhibition of Plasmodium falciparum falcipain-3 expressed in Escherichia coli. The gist of the method: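 Refolded recombinant enzyme from E. coli, 2 nM, in 100 mM sodium acetate pH 5.5 with 500 μM CHAPS and 10 mM DTT, DMSO up to 1%. H-D-Val-Leu-Arg-AFC at 150 μM final. Reaction started by enzyme addition; fluorescence monitored 1 h at room temperature. IC50 derived from percent activity plotted against inhibitor concentration.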

A further assay has as its system Plasmodium falciparum. Kind of assay: Antiplasmodial activity against Plasmodium falciparum W2 after 48 hrs. To be noted: W2, 48 h. Type of assay: functional, organism-based. Summed up:
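W2 P. falciparum grown in human erythrocytes, 2% hematocrit, RPMI with 10% human serum or 0.5% AlbuMAX II; sorbitol-synchronized. Serial dilutions from DMSO stocks added at ring stage for 48 h, medium and drug renewed at 24 h. Cells fixed in 1% formaldehyde, stained with YOYO-1, parasitemia counted by flow cytometry; IC50 from percent parasitemia versus untreated controls.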

Assay [2] can be described thus: Inhibition of Plasmodium falciparum falcipain-2 expressed in Escherichia coli. Summed up: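 Recombinant E. coli-expressed, refolded enzyme at 0.25 nM in 100 mM sodium acetate pH 5.5, 500 μM CHAPS, 10 mM DTT, DMSO ≤1%. Substrate H-D-Val-Leu-Arg-AFC at 30 μM final. Inhibitor dilutions mixed with substrate, enzyme added last; fluorescence followed 1 h at room temperature. IC50 from percent activity versus concentration.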

Regarding `CC1OCCC1CN(NC(=O)c1ccc(CN2CCN(C)CC2)cc1)c1nc(C#N)ncc1Br` (stereo unspecified), the IC50 (in general, the concentration at which inhibition is half-maximal) was determined as 75 nM in assay [1], 193 nM in the assay with Plasmodium falciparum and 2 nM in assay [2].

For `CC(C)CN(NC(=O)C(C)(C)c1ccc(CN2CCN(C)CC2)cc1)c1nc(C#N)ncc1Br`, the concentration for half-maximal inhibition (IC50) in assay [1] turned out to be 21 nM; with Plasmodium falciparum it was 236 nM; in assay [2], 3 nM.

Regarding `CN1CCN(Cc2ccc(C(=O)NN(c3nc(C#N)ncc3Br)C3CCOCC3)cc2)CC1`, the figures for the IC50 (in assay [1]; in the assay with Plasmodium falciparum; in assay [2]) were 17 nM, 59 nM and 0.9 nM, respectively.

On to `CN1CCN(Cc2ccc(C(=O)NN(c3nc(C#N)ncc3Br)C3CCCCC3)cc2)CC1`, for which the values for the IC50 (in assay [1]; in the assay on Plasmodium falciparum; in assay [2]) were 6 nM, 27 nM and 0.5 nM, respectively.

As to `CC(C)CN(NC(=O)c1ccc(OCCN2CCOCC2)cc1)c1nc(C#N)ncc1Br`, the concentration for half-maximal inhibition (IC50) in assay [1] worked out at 145 nM; in the assay with Plasmodium falciparum it was 622 nM; in assay [2], 3 nM.

Consider `CCCCC(CCCC)CN(NC(=O)c1ccc(CN2CCN(C)CC2)cc1)c1nc(C#N)ncc1Br`, for which the IC50 in assay [1] was 656 nM; in the assay with Plasmodium falciparum, 566 nM; in assay [2] it was 293 nM.

As to `CCCN1CCN(c2ccc(C(=O)NN(CC(C)C)c3nc(C#N)ncc3Br)cc2)CC1`, the 50% inhibitory concentration (IC50) in assay [1] was 32 nM; in the assay on Plasmodium falciparum, 25 nM; in assay [2], less than 0.5 nM.

On to `CN1CCN(Cc2ccc(C(=O)NN(CC3CCOCC3)c3nc(C#N)ncc3Br)cc2)CC1`, for which the half-maximal inhibitory concentration (IC50) in assay [1] stood at 135 nM; in the assay with Plasmodium falciparum it was 310 nM; in assay [2], 11 nM.

As to `CC(C)CN(NC(=O)c1cc2cc(CN3CCN(C)CC3)ccc2o1)c1nc(C#N)ncc1Br`, the results for the IC50 (in assay [1]; in the assay with Plasmodium falciparum; in assay [2]) were 29 nM, 30 nM and less than 0.5 nM, respectively.

As for `CN1CCN(Cc2ccc(C(=O)NN(CC3CC=CC3)c3nc(C#N)ncc3Br)cc2)CC1`, the IC50 worked out at 16 nM in assay [1], 98 nM with Plasmodium falciparum and 0.7 nM in assay [2].

As to `CN1CCN(Cc2ccc(C(=O)NN(Cc3ccco3)c3nc(C#N)ncc3Br)cc2)CC1`, the IC50 worked out at 180 nM in assay [1], 721 nM in the assay on Plasmodium falciparum and 4 nM in assay [2].

On to `CC(C)CN(NC(=O)Cc1ccc(CN2CCN(C)CC2)cc1)c1nc(C#N)ncc1Br`, for which the 50% inhibitory concentration (IC50) is 5 nM in assay [1], 28 nM with Plasmodium falciparum and 0.8 nM in assay [2].

Consider `C[C@H]1CCC[C@H]1N(NC(=O)c1ccc(CN2CCN(C)CC2)cc1)c1nc(C#N)ncc1Br` (relative stereo), for which the values for the IC50 (in assay [1]; with Plasmodium falciparum; in assay [2]) were 41 nM, 82 nM and 2 nM, respectively.

In the case of `CC(C)CN(NC(=O)c1cc2cc(OCCN3CCNCC3)ccc2o1)c1nc(C#N)ncc1Cl`, the figures for the concentration for half-maximal inhibition (IC50) (in assay [1]; with Plasmodium falciparum; in assay [2]) were 107 nM, 76 nM and 1 nM, respectively.

For `CN1CCN(Cc2ccc(C(=O)NN(CC3(C)CCCCC3)c3nc(C#N)ncc3Br)cc2)CC1`, the IC50 in assay [1] is 17 nM; with Plasmodium falciparum, 1490 nM; in assay [2], 5 nM.

Consider `CC(C)CN(NC(=O)Cc1ccc(CN2CCN(C)CC2)cc1)c1nc(C#N)ncc1Cl`, for which the figures for the IC50 (in assay [1]; with Plasmodium falciparum; in assay [2]) were 5 nM, 43 nM and 0.7 nM, respectively.

Turning to `CC(C)CN(NC(=O)C(C)(C)c1ccc(CN2CCN(C)CC2)cc1)c1nc(C#N)ncc1Cl`, the IC50 in assay [1] was found to be 46 nM; in the assay on Plasmodium falciparum it was 253 nM; in assay [2], 5 nM.

Take `CC(C)CN(c1nc(C#N)ncc1Cl)N(CCCN1CCN(C)CC1)C(=O)Cc1ccccc1`: the IC50 in assay [1] was determined as 78 nM; with Plasmodium falciparum it was 108 nM; in assay [2], 11 nM.

As for `CC(C)CN(NC(=O)c1cc2cccc(CN3CCN(C)CC3)c2o1)c1nc(C#N)ncc1Br`, the concentration for half-maximal inhibition (IC50) in assay [1] came to 61 nM; in the assay with Plasmodium falciparum, 48 nM; in assay [2], 0.4 nM.

For `CC(C)CN(NC(=O)c1ccc(OCCN2CCOCC2)cc1)c1nc(C#N)ncc1Cl`, the IC50 in assay [1] was 90 nM; with Plasmodium falciparum it was 870 nM; in assay [2], 2 nM.

On to `CC(C)CN(c1nc(C#N)ncc1Br)N(CCCN1CCN(C)CC1)C(=O)c1ccc(F)cc1`, for which the IC50 in assay [1] came to 105 nM; in the assay on Plasmodium falciparum it was 346 nM; in assay [2], 9 nM.

On to `CN1CCN(Cc2ccc(C(=O)NN(CCC3CCCC3)c3nc(C#N)ncc3Br)cc2)CC1`, for which the half-inhibitory concentration (IC50) in assay [1] was found to be 45 nM; in the assay on Plasmodium falciparum, 177 nM; in assay [2], 4 nM.

As for `CC(C)CN(NC(=O)c1ccc(CN2CCN(C)CC2)cc1)c1nc(C#N)ncc1Br`, the half-inhibitory concentration (IC50) in assay [1] was found to be 55 nM; in the assay with Plasmodium falciparum, 15 nM; in assay [2], 0.4 nM.

As to `CN1CCN(Cc2ccc(C(=O)NN(CCC(C)(C)C)c3nc(C#N)ncc3Br)cc2)CC1`, the results for the IC50 (in assay [1]; with Plasmodium falciparum; in assay [2]) were 39 nM, 1500 nM and 3 nM, respectively.

As to `CC(C)CN(NC(=O)Cc1ccc(OCCN2CCOCC2)cc1)c1nc(C#N)ncc1Cl`, the IC50 was found to be 8 nM in assay [1], 403 nM in the assay on Plasmodium falciparum and 1 nM in assay [2].

Regarding `CN1CCN(Cc2ccc(C(=O)NN(CC3CCCCC3)c3nc(C#N)ncc3Br)cc2)CC1`, the figures for the 50% inhibitory concentration (IC50) (in assay [1]; in the assay on Plasmodium falciparum; in assay [2]) were 16 nM, 263 nM and 2 nM, respectively.

Turning to `CC(C)CN(NC(=O)c1cncc(-c2cccc(CN3CCN(C)CC3)c2)c1)c1nc(C#N)ncc1Br`, the concentration for half-maximal inhibition (IC50) in assay [1] was 4 nM; with Plasmodium falciparum, 2 nM; in assay [2], less than 0.5 nM.

Take `CC(C)CN(NC(=O)C(C)(C)c1ccc(OCCN2CCOCC2)cc1)c1nc(C#N)ncc1Br`: the IC50 is 13 nM in assay [1], 802 nM with Plasmodium falciparum and 3 nM in assay [2].

For the compound `CC(C)CN(NC(=O)c1ccc(N2CCN(C)CC2)cc1)c1nc(C#N)ncc1Br`, the values for the IC50 (in assay [1]; in the assay on Plasmodium falciparum; in assay [2]) were 32 nM, 33 nM and less than 0.2 nM, respectively.

On to `C[C@@H]1CCC[C@H]1N(NC(=O)c1ccc(CN2CCN(C)CC2)cc1)c1nc(C#N)ncc1Br`, for which the IC50 in assay [1] came to 3 nM; in the assay on Plasmodium falciparum, 5 nM; in assay [2] it was 0.2 nM.

`CN1CCN(Cc2ccc(C(=O)NN(Cc3ccccc3)c3nc(C#N)ncc3Br)cc2)CC1`: the values for the IC50 (in assay [1]; with Plasmodium falciparum; in assay [2]) were 335 nM, 2370 nM and 5 nM, respectively.

For `CC(C)CCN(NC(=O)c1ccc(CN2CCN(C)CC2)cc1)c1nc(C#N)ncc1Br`, the concentration for half-maximal inhibition (IC50) in assay [1] was 68 nM; in the assay on Plasmodium falciparum it was 262 nM; in assay [2], 4 nM.

As to `CC(C)CN(NC(=O)c1ccc(N2CCOCC2)nc1)c1nc(C#N)ncc1Br`, the concentration for half-maximal inhibition (IC50) in assay [1] was 53 nM; in the assay on Plasmodium falciparum it was 1530 nM; in assay [2] it was 0.2 nM.

On to `CC(C)CN(NC(=O)C1(c2ccc(Cl)cc2)CC1)c1nc(C#N)ncc1Br`, for which the values for the IC50 in assay [1] and in assay [2] were 69 nM and 15 nM, respectively.

For the compound `CC(C)CN(NC(=O)c1cc(-c2ccccc2)[nH]n1)c1nc(C#N)ncc1Br`, the IC50 in assay [1] was determined as 352 nM; in assay [2], 3 nM.

Consider `CC(C)(C)OC(=O)NN(CCc1ccccc1)c1nc(C#N)ncc1Br`, for which the half-maximal inhibitory concentration (IC50) is 557 nM in assay [1] and 93 nM in assay [2].

Turning to `CC(C)(C)OC(=O)NN(CCC1CCCCC1)c1nc(C#N)ncc1Br`, the IC50 is 860 nM in assay [1] and 257 nM in assay [2].

Take `CC(C)CN(NC(=O)c1cncc(-c2ccccc2)c1)c1nc(C#N)ncc1Cl`: the IC50 in assay [1] was 26 nM; in assay [2] it was 0.8 nM.

As for `CC(C)(C)OC(=O)NN(Cc1ccco1)c1nc(C#N)ncc1Br`, the IC50 in assay [1] worked out at 140 nM; in assay [2], 8 nM.
